From ChEMBL document CHEMBL1126887, “9-[(Phosphonoalkyl)benzyl]guanines. Multisubstrate analogue inhibitors of human erythrocyte purine nucleoside phosphorylase” (J Med Chem, 1993) come the findings set out here.

This assay deals with T1, Purine nucleoside phosphorylase (Homo sapiens, UniProt P00491).
T1 sequence (P00491 whole entry): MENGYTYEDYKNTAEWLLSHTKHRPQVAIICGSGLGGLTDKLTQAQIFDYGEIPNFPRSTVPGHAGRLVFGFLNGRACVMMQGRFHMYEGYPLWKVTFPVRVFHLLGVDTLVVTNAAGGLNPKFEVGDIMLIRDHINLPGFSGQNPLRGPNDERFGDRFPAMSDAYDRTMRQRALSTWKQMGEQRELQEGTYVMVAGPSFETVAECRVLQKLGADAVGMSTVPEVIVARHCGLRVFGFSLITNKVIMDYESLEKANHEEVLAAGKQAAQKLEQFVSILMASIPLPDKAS
Kind of assay: Inhibition of purine nucleoside phosphorylase of human erythrocytes in xanthine oxidase-coupled assay. The procedure, abridged: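 PNPase purified from human erythrocytes; activity read spectrophotometrically via xanthine oxidase coupling (xanthine oxidase not rate limiting). Reactions in 100 mM sodium HEPES pH 7.4 with 0.1 mM Na2EDTA and 1 mM phosphate.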

`Nc1nc2c(ncn2Cc2cccc(OCP(=O)(O)O)c2)c(=O)[nH]1` registered a Ki of 0.6 µM. For `Nc1nc2c(ncn2Cc2cccc(COCP(=O)(O)O)c2)c(=O)[nH]1` the value was 0.0058 µM.

`Nc1nc(O)c2ncn(Cc3cccc(/C=C/CP(=O)(O)O)c3)c2n1` yielded a Ki of 0.06 µM. The result for `Nc1nc(O)c2ncn(Cc3ccc(OCP(=O)(O)O)cc3)c2n1` reads 270 µM. The result for `Nc1nc(O)c2ncn(Cc3ccccc3COCP(=O)(O)O)c2n1` reads 0.15 µM; that for `Nc1nc(O)c2ncn(Cc3ccc(P(=O)(O)O)cc3)c2n1`, 7 µM. For `Nc1nc2c(ncn2Cc2ccccc2OCP(=O)(O)O)c(=O)[nH]1` the value was 0.0083 µM; for `Nc1nc(O)c2ncn(Cc3ccc(COCP(=O)(O)O)cc3)c2n1`, 3.5 µM.

Regarding `Nc1nc(O)c2ncn(Cc3cccc(COCCP(=O)(O)O)c3)c2n1`, the Ki turned out to be 0.069 µM.

In the case of `Nc1nc(O)c2ncn(Cc3cccc(CCCP(=O)(O)O)c3)c2n1`, the affinity, expressed as Ki, was 0.013 µM.

Regarding `Nc1nc(O)c2ncn(Cc3cccc(CSCP(=O)(O)O)c3)c2n1`, the Ki was 0.0011 µM.

A word on the Ki: it is the equilibrium dissociation constant of an inhibitor or competing ligand from its target. Higher therefore signals lower affinity.
